# Laboratory results reported in ChEMBL document CHEMBL5724801, “EUbOPEN Chemogenomics Library - Multiplex” (2024).
# Values joined by “and” are separate entries in the source; they are usually repeats but may differ in a detail not shown here. Identical values can stand only once.
# Experiments:
# HEK-293T = assay: Multiplex assay against HEK293T; assay type: toxicity, cell-based; conditions: human
# Summary of the method: (§1)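 At seeding, live cells were stained with Hoechst33342, BioTracker Green Microtubule Cytoskeleton Dye, MitoTracker Red and Annexin V Alexa Fluor 680. After compound addition they were imaged on a CQ1 microscope at 37°C and 5% CO2, and CellPathfinder machine-learning gating sorted them into Hoechst high-intensity objects or normal cells, with normal cells further split into healthy, pyknosed or fragmented nuclei and pyknosed cells into mitotic or apoptotic. Tubulin, mitochondrial-mass and membrane-permeability phenotypes are given as per cents of cells with healthy nuclei.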
# U2OS = assay: Multiplex assay against U2OS; assay type: toxicity, cell-based; conditions: human; summary of the method: as §1
# [1] = 24 h, 1 µM, compound concentration 1 uM
# [2] = 24 h, 10 µM, compound concentration 10 uM
# [3] = 48 h, 1 µM, compound concentration 1 uM
# [4] = 48 h, 10 µM, compound concentration 10 uM
# [5] = 12 h, 1 µM, compound concentration 1 uM
# [6] = 12 h, 10 µM, compound concentration 10 uM
smiles,measurement,setting,value
CCC(=N\O)/C(C)=C/c1ccc(F)cc1 [A-079],Population Tubulin-Different-Phenotype (%),HEK-293T; [1],7.73% and 3.85%
same,Population Apoptotic (%),HEK-293T; [2],13.24% and 15.38%
same,Population Fragmented Nuclei (%),HEK-293T; [2],1.47% and 1.14%
same,Population Healthy Nuclei (%),HEK-293T; [2],73.48% and 39.77%
same,Population Hoechst High Intensity Objects (%),HEK-293T; [2],0.18% and 0.56%
same,Population Membrane Permeable-Phenotype (%),HEK-293T; [2],0.75% and 0%
same,Population Mitochondria Different-Phenotype (%),HEK-293T; [2],16.04% and 8.57%
same,Population Mitotic Cells (%),HEK-293T; [2],86.76% and 84.62%
same,Population Normal (%),HEK-293T; [2],99.82% and 99.44%
same,Population Pyknosed Nuclei (%),HEK-293T; [2],25.05% and 59.09%
same,Population Apoptotic (%),HEK-293T; [3],8.9% and 17.46%
same,Population Fragmented Nuclei (%),HEK-293T; [3],5.91% and 2.96%
same,Population Healthy Nuclei (%),HEK-293T; [3],84.62% and 78.4%
same,Population Hoechst High Intensity Objects (%),HEK-293T; [3],0% and 0.29%
same,Population Membrane Permeable-Phenotype (%),HEK-293T; [3],6.52% and 3.4%
same,Population Mitochondria Different-Phenotype (%),HEK-293T; [3],8.82% and 9.06%
same,Population Mitotic Cells (%),HEK-293T; [3],91.1% and 82.54%
same,Population Normal (%),HEK-293T; [3],100% and 99.71%
same,Population Pyknosed Nuclei (%),HEK-293T; [3],9.47% and 18.64%
same,Population Apoptotic (%),HEK-293T; [4],8.2% and 20.78%
same,Population Fragmented Nuclei (%),HEK-293T; [4],3.08% and 0.64%
same,Population Healthy Nuclei (%),HEK-293T; [4],85.54% and 50%
same,Population Hoechst High Intensity Objects (%),HEK-293T; [4],0% and 0.64%
same,Population Membrane Permeable-Phenotype (%),HEK-293T; [4],3.82% and 1.28%
same,Population Mitochondria Different-Phenotype (%),HEK-293T; [4],18.43% and 25.64%
same,Population Mitotic Cells (%),HEK-293T; [4],91.8% and 79.22%
same,Population Normal (%),HEK-293T; [4],100% and 99.36%
same,Population Apoptotic (%),U2OS; [5],48.57% and 40.91%
same,Population Fragmented Nuclei (%),U2OS; [5],1.07% and 0%
same,Population Healthy Nuclei (%),U2OS; [5],91.47% and 83.94%
same,Population Hoechst High Intensity Objects (%),U2OS; [5],0%
same,Population Membrane Permeable-Phenotype (%),U2OS; [5],0.47% and 1.74%
same,Population Mitochondria Different-Phenotype (%),U2OS; [5],0% and 11.3%
same,Population Mitotic Cells (%),U2OS; [5],51.43% and 59.09%
same,Population Normal (%),U2OS; [5],100%
same,Population Pyknosed Nuclei (%),U2OS; [5],7.46% and 16.06%
same,Population Tubulin-Different-Phenotype (%),U2OS; [5],0.47% and 1.74%
same,Population Apoptotic (%),U2OS; [6],36.67% and 36.84%
same,Population Fragmented Nuclei (%),U2OS; [6],3.39% and 2.96%
same,Population Healthy Nuclei (%),U2OS; [6],88.14% and 82.96%
same,Population Hoechst High Intensity Objects (%),U2OS; [6],0%
same,Population Membrane Permeable-Phenotype (%),U2OS; [6],1.6% and 0.89%
same,Population Mitochondria Different-Phenotype (%),U2OS; [6],0% and 4.46%
same,Population Mitotic Cells (%),U2OS; [6],63.33% and 63.16%
same,Population Normal (%),U2OS; [6],100%
same,Population Pyknosed Nuclei (%),U2OS; [6],8.47% and 14.07%
same,Population Tubulin-Different-Phenotype (%),U2OS; [6],0.64% and 0.89%
same,Total Cell Count,U2OS; [6],354 and 135
same,Population Apoptotic (%),U2OS; [1],36.36% and 42.86%
same,Population Fragmented Nuclei (%),U2OS; [1],0.47% and 0.53%
same,Population Healthy Nuclei (%),U2OS; [1],90.89% and 88.24%
same,Population Hoechst High Intensity Objects (%),U2OS; [1],0%
same,Population Membrane Permeable-Phenotype (%),U2OS; [1],0.86% and 1.82%
same,Population Mitochondria Different-Phenotype (%),U2OS; [1],0% and 3.03%
same,Population Mitotic Cells (%),U2OS; [1],63.64% and 57.14%
same,Population Normal (%),U2OS; [1],100%
same,Population Pyknosed Nuclei (%),U2OS; [1],8.63% and 11.23%
same,Population Tubulin-Different-Phenotype (%),U2OS; [1],0.17% and 0.61%
same,Population Apoptotic (%),U2OS; [2],43.18% and 38.1%
same,Population Fragmented Nuclei (%),U2OS; [2],2.04% and 1.9%
same,Population Healthy Nuclei (%),U2OS; [2],88.96% and 84.81%
same,Population Hoechst High Intensity Objects (%),U2OS; [2],0%
same,Population Membrane Permeable-Phenotype (%),U2OS; [2],0.46% and 2.99%
same,Population Mitochondria Different-Phenotype (%),U2OS; [2],0% and 8.21%
same,Population Mitotic Cells (%),U2OS; [2],56.82% and 61.9%
same,Population Normal (%),U2OS; [2],100%
same,Population Pyknosed Nuclei (%),U2OS; [2],9% and 13.29%
same,Population Tubulin-Different-Phenotype (%),U2OS; [2],0.23% and 0.75%
same,Population Apoptotic (%),U2OS; [3],43.75% and 67.74%
same,Population Fragmented Nuclei (%),U2OS; [3],3.57% and 1.19%
same,Population Healthy Nuclei (%),U2OS; [3],86.9% and 89.55%
same,Population Hoechst High Intensity Objects (%),U2OS; [3],0%
same,Population Membrane Permeable-Phenotype (%),U2OS; [3],0.29% and 1.67%
same,Population Mitochondria Different-Phenotype (%),U2OS; [3],0.1% and 3%
same,Population Mitotic Cells (%),U2OS; [3],56.25% and 32.26%
same,Population Normal (%),U2OS; [3],100%
same,Population Pyknosed Nuclei (%),U2OS; [3],9.52% and 9.25%
same,Population Tubulin-Different-Phenotype (%),U2OS; [3],0.2% and 1%
same,Population Apoptotic (%),U2OS; [4],34.57% and 41.18%
same,Population Fragmented Nuclei (%),U2OS; [4],3.23% and 2.2%
same,Population Healthy Nuclei (%),U2OS; [4],88.86% and 85.35%
same,Population Hoechst High Intensity Objects (%),U2OS; [4],0%
same,Population Membrane Permeable-Phenotype (%),U2OS; [4],0.55% and 1.72%
same,Population Mitochondria Different-Phenotype (%),U2OS; [4],0.11% and 5.58%
same,Population Mitotic Cells (%),U2OS; [4],65.43% and 58.82%
same,Population Normal (%),U2OS; [4],100%
same,Population Pyknosed Nuclei (%),U2OS; [4],7.92% and 12.45%
same,Population Tubulin-Different-Phenotype (%),U2OS; [4],0.33% and 0%
